Experimental findings from ChEMBL document CHEMBL4177600, “Identification of novel PI3K inhibitors through a scaffold hopping strategy” (Bioorg Med Chem Lett, 2017) are described below.

For data set [1], the target named is CDK8/Cyclin C (Homo sapiens) (UniProt P49336+P24863). The experiment in a line: Inhibition of recombinant human N-terminal GST/HIS6-tagged CDK8 (M1 to Y463 residues)/human N-terminal His6-tagged Cyclin C (M1 to S283 residues) expressed in Sf9 insect cells at 1 uM using RBER-IRStide as substrate by fliter binding assay relative to control. The gist of the method:
(§1)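 Kinase panel of 24 enzymes, each tested at 1 µM; percent inhibition reported as the average of two independent data points.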

Data set [2] has as its target Casein kinase I isoform alpha (Homo sapiens) (UniProt P48729). Kind of data set: Inhibition of recombinant human N-terminal GST/HIS6-tagged CK1alpha (M1 to F365 residues) expressed in Sf9 insect cells at 1 uM using casein as substrate by fliter binding assay relative to control. The gist of the method: as §1
The nature of data set [3]: Kinetic solubility of the compound in phosphate buffered saline at pH 7.4 at 1 to 2 mg measured after 24 hrs by HPLC analysis. The format is physicochemical. The note with it: read-out: Kinetic_solubility. The gist of the method: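 Solid compound (1–2 mg) in 1 mL PBS, pH 7.4, inverted in test tubes for 24 h. Samples centrifuged, supernatant analysed by HPLC with diode-array detection, with peak area compared to a standard of known concentration. LC-MS/MS used when UV signal was too low or the chromophore poor. Reported in µM.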

Data set [4] addresses Vascular endothelial growth factor receptor 2 (Homo sapiens) (UniProt P35968). The experiment in a line: Inhibition of recombinant human N-terminal GST-tagged VEGFR2 (D807 to V1356 residues) expressed in Sf9 insect cells at 1 uM using Poly(Glu:Tyr)4:1 as substrate by filter binding method relative to control. The gist of the method: as §1
The target in data set [5] is PI3-kinase p110-delta/p85-alpha (Homo sapiens, UniProt O00329). Kind of data set: Inhibition of recombinant human full-length N-terminal His6-tagged p110delta/human full-length p85alpha expressed in baculovirus infected Sf21 insect cells using PIP2 as substrate by HTRF assay. To be noted: read-out: Ki(app). For orientation: Time-resolved FRET reads energy transfer from a long-lived donor to a nearby acceptor.

The target in data set [6] is T1, Serine/threonine-protein kinase Chk1 (Homo sapiens) (UniProt O14757).
T1 sequence (whole entry): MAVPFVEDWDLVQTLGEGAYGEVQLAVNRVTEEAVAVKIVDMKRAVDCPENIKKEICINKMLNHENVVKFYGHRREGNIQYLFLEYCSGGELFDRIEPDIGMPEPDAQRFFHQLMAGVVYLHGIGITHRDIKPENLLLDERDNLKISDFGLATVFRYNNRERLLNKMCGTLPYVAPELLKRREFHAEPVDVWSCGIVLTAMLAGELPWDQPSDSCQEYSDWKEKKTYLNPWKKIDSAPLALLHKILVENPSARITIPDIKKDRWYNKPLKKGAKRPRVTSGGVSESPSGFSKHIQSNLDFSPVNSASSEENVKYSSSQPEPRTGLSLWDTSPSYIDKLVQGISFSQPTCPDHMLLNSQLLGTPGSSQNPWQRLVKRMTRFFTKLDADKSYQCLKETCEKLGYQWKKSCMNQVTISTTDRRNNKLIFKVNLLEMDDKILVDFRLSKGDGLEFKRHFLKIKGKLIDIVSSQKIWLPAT
The experiment in a line: Inhibition of recombinant human N-terminal GST/HIS6-tagged CHK1 (M1 to T476 residues) expressed in baculovirus infected Sf9 insect cells at 1 uM using S6 peptide as substrate by fliter binding assay relative to control. The gist of the method: as §1

Data set [7] has as its target CYP2D6 (Homo sapiens, UniProt P10635). The experiment in a line: Inhibition of CYP2D6 (unknown origin) at 10 uM relative to control. The format is ADME. The gist of the method:
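CYP1A2, 2C9, 2C19, 2D6 and 3A4 inhibition measured at 10 µM test compound in duplicate; percent inhibition reported.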

The target in data set [8] is Dual specificity tyrosine-phosphorylation-regulated kinase 1A (Homo sapiens) (UniProt Q13627). The experiment in a line: Inhibition of DYRK1A (unknown origin) at 1 uM relative to control. The gist of the method: as §1
Data set [9] has as its target PI3-kinase p110-alpha/p85-alpha (Homo sapiens, UniProt P42336). The experiment in a line: Inhibition of full-length human P110alpha (1 to 1068 residues)/N-terminal GST-fused p85alpha (1 to 724 residues) expressed in baculovirus expression system by ADP Hunter assay. The note with it: read-out: Ki(app).
For data set [10], the target named is Insulin receptor (Homo sapiens) (UniProt P06213). The experiment in a line: Inhibition of recombinant human N-terminal GST-tagged INSR (G989 to S1382 residues) expressed in baculovirus infected Sf9 cells at 1 uM using Poly(Ala,Glu,Lys,Tyr)6:2:5:1 as substrate by filter binding method relative to control. The gist of the method:
as §1

Data set [11] is described as follows: Permeability of the compound at 300 uL after 5 hrs by PAMPA. The format is ADME. To be noted: read-out: permeability. The gist of the method:
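Pre-coated PAMPA plates with a tri-layer phospholipid membrane. Donor held compound in PBS at the highest concentration soluble in PBS; acceptor was PBS. Incubated 5 h at room temperature, with propranolol and sorafenib (10 µM) as high and low permeability controls. Donor and acceptor concentrations measured by LC-MS/MS; Pe (10^-6 cm/s) calculated from acceptor/equilibrium concentrations, 0.3 cm² area and well volumes.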

Data set [12] has as its target Fibroblast growth factor receptor 1 (Homo sapiens) (UniProt P11362). The experiment in a line: Inhibition of recombinant human N-terminal GST/His6-tagged FGFR1 (G400 to R820 residues) expressed in Sf9 insect cells at 1 uM using poly(Glu,Tyr)4:1 as substrate by filter binding method relative to control. The gist of the method:
as §1

Data set [13] can be described thus: Stability in human liver microsomes assessed as parent compound remaining at 0.5 uM after 30 mins by LC-MS/MS analysis. The format is ADME, microsome. To be noted: read-out: Stability. The gist of the method:
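Single time-point stability assay: 0.5 µM compound, 0.5 mg/ml human or mouse liver microsomes in 0.1 M potassium phosphate pH 7.4, with NADPH-regenerating system, 30 min at 37 °C with shaking. Reaction quenched with acetonitrile/0.1% formic acid and centrifuged; supernatant analysed by LC-MS/MS. Reported as percent remaining; duplicates.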
A general note: Liver microsomes are a subcellular fraction often used to study metabolism.

≈ marks a conversion by molar mass, not a printed value. Bounds are passed on as bounds.

Chain of Insulin receptor (Homo sapiens) (P06213 28-758 limits assumed): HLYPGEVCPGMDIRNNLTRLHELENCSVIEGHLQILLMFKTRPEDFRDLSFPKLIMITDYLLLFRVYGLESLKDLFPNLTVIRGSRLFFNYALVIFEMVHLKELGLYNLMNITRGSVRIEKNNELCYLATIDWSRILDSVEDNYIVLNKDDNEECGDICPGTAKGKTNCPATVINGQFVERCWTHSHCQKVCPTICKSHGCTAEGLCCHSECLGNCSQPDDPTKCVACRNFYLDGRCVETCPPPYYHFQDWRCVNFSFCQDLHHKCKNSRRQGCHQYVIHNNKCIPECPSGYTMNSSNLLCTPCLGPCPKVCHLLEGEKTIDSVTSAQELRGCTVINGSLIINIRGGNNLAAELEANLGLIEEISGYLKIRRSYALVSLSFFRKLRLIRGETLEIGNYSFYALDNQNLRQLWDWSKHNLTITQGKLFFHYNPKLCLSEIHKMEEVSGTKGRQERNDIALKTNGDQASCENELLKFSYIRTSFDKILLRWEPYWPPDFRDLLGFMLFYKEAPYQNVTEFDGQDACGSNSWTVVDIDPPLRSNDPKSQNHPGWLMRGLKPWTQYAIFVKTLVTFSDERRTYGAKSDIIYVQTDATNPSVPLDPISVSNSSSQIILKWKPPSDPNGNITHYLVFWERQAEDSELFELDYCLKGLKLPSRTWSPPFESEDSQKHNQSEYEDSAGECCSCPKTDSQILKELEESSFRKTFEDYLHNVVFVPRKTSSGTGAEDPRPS
Chain of Insulin receptor (Homo sapiens) (P06213 763-1382 limits assumed): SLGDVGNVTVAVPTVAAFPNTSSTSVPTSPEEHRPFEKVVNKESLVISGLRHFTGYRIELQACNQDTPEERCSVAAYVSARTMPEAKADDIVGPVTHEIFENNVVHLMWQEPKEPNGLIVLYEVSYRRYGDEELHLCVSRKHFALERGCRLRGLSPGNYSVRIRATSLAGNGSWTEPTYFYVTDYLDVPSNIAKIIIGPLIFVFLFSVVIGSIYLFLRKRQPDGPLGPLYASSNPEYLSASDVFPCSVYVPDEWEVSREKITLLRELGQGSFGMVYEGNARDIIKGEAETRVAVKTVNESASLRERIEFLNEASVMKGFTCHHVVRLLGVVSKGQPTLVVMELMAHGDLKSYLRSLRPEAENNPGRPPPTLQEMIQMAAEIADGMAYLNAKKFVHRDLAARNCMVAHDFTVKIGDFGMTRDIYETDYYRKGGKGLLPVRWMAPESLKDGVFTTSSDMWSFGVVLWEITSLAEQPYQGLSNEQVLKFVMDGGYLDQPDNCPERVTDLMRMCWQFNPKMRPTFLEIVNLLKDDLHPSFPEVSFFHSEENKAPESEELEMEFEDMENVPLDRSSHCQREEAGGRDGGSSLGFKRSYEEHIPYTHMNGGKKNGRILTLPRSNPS
Chain of Fibroblast growth factor receptor 1 (Homo sapiens) (P11362 22-822 limits assumed): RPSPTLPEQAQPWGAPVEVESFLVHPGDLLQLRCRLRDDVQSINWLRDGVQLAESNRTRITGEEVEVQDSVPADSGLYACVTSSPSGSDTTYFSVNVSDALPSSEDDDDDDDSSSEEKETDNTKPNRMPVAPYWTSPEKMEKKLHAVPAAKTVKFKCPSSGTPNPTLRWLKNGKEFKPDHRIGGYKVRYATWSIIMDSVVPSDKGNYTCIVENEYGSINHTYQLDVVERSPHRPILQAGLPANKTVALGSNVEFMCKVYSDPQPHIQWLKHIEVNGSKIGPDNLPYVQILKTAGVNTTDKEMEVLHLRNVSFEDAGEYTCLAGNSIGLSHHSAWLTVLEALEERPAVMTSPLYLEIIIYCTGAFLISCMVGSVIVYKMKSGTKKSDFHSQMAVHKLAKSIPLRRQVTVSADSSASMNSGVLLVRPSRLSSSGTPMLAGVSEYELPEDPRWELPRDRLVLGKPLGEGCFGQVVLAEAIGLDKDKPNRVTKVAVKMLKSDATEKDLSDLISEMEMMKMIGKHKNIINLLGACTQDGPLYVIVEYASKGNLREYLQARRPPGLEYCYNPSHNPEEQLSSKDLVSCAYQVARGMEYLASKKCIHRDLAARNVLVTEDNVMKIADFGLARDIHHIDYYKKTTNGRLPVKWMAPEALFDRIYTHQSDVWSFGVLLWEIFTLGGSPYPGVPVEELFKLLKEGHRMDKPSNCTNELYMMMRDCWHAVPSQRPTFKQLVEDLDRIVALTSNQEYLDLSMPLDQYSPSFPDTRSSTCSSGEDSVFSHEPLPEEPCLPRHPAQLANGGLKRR
Chain of PI3-kinase p110-alpha/p85-alpha (P27986 whole entry, the tested form may be a part): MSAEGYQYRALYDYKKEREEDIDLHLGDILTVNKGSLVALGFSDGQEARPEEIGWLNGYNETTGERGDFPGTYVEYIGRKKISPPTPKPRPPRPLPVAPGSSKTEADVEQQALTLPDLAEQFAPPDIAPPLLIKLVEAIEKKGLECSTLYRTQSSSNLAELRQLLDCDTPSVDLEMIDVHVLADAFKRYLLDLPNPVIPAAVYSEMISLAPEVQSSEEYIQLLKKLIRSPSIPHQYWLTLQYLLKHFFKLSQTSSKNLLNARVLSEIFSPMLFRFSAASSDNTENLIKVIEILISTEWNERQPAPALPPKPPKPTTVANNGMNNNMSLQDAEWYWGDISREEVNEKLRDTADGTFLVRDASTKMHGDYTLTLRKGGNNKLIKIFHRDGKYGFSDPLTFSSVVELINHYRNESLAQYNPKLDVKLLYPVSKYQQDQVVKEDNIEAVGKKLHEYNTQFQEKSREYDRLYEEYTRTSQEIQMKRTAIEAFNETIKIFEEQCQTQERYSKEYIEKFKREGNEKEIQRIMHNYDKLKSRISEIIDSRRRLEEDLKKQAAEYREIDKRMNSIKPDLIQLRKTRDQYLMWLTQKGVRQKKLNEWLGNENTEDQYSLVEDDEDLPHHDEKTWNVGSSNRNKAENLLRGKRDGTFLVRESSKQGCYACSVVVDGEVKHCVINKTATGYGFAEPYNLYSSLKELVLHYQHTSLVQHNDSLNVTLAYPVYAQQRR
Chain of PI3-kinase p110-alpha/p85-alpha (P42336 whole entry, the tested form may be a part): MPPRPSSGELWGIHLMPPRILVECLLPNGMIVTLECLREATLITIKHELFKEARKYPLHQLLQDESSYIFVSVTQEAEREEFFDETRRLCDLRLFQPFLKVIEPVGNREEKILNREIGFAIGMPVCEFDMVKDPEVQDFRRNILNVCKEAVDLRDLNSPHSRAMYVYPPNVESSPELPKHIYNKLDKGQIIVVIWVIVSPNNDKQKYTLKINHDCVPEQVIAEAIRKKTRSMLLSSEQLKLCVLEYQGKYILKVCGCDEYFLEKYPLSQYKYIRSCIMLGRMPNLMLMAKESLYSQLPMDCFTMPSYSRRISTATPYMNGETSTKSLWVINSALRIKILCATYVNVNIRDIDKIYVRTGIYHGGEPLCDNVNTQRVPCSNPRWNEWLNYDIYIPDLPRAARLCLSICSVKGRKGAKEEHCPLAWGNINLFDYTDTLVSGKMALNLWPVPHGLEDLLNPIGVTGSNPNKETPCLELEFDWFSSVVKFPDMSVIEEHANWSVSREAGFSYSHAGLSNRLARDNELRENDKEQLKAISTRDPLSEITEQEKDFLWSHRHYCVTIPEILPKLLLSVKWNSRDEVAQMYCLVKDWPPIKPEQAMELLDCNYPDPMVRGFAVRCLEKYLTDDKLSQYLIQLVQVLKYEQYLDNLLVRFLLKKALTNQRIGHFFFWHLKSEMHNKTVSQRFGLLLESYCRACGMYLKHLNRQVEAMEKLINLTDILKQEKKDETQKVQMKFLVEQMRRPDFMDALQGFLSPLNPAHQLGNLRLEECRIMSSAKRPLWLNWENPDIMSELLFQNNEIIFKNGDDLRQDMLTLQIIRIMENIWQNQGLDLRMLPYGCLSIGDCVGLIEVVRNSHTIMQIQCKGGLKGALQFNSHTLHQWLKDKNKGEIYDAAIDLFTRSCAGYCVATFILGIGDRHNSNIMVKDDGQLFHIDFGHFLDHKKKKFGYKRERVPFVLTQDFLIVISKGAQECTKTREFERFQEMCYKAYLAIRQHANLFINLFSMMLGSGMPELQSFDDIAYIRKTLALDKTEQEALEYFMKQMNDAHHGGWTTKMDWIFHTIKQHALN
Chain of PI3-kinase p110-delta/p85-alpha (P27986 whole entry): as the sequence (P27986 whole entry, the tested form may be a part) above
Chain of PI3-kinase p110-delta/p85-alpha (O00329 whole entry): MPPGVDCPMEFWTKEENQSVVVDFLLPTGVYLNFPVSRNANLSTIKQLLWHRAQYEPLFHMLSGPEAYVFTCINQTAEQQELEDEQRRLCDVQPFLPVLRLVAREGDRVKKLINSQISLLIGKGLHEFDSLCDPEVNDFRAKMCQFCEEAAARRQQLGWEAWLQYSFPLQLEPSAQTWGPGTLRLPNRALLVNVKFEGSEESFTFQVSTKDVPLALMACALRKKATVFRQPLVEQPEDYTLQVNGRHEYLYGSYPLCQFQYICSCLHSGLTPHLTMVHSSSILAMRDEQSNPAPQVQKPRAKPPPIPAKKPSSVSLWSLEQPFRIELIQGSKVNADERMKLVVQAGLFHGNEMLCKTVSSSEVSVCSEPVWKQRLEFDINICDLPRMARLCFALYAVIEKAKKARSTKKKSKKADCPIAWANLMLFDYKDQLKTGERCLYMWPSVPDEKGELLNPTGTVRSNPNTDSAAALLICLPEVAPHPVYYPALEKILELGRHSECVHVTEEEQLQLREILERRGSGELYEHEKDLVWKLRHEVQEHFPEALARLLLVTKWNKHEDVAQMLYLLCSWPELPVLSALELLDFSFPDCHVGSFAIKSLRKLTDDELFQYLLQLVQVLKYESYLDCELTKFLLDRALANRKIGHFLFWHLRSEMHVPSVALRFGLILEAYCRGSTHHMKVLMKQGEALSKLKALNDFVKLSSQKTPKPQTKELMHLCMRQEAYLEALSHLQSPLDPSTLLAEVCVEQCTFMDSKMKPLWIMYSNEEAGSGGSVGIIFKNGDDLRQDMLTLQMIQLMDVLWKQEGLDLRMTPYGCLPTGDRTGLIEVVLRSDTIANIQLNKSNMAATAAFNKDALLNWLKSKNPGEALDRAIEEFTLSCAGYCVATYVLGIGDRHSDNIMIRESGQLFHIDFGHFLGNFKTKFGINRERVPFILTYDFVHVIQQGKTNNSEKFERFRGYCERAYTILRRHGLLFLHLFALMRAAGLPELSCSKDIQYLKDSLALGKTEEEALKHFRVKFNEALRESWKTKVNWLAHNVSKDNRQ

A word on the inhibition: it is the share of the control response that was lost under treatment. With `CS(=O)(=O)N1CCN(Cc2nc3c(N4CCOCC4)nc(-c4cnc(N)nc4)cn3n2)CC1`, the inhibition in data set [1], in data set [2], in data set [4], in data set [6], in data set [8] and in [10] was less than 25% in each case. In addition, the inhibition in data set [12] is less than 25%. Moreover, the solubility kinetic at 24 h in data set [3] was determined as 100 µM (≈ 47.5 µg/mL). In addition, the Ki in [5] is 6.3 nM; in data set [9], 1 nM. This compound also showed an inhibition at 10 µM in data set [7] of less than 25%. In addition, the Papp at 5 h in data set [11] turned out to be 1.92 ×10⁻⁶ cm/s. For the same compound, the remaining at 0.5 h, 0.5 µM in data set [13] turned out to be 99%.
In the case of `CS(=O)(=O)N1CCN(Cc2nc3c(N4CCOCC4)nc(-c4cnc(N)nc4)c(Cl)n3n2)CC1`, the inhibition in data set [1], in [2], in data set [4], in data set [6], in [8] and in [10] was less than 25% each time. In addition, the inhibition in data set [12] was less than 25%. Moreover, the solubility kinetic at 24 h in data set [3] was found to be 100 µM (≈ 50.9 µg/mL). Further, the Ki is 3.4 nM in data set [5] and 5.5 nM in data set [9]. In data set [7], this compound registered an inhibition at 10 µM of less than 25%. Besides, the Papp at 5 h in [11] is 0.69 ×10⁻⁶ cm/s. Also, in data set [13], the remaining at 0.5 h, 0.5 µM came out at 97%.
In the case of `CS(=O)(=O)N1CCN(Cc2cc3c(N4CCOCC4)nc(-c4cnc(N)nc4)cn3n2)CC1`, the inhibition in data set [1], in [2], in data set [4], in data set [6], in [8] and in [10] was less than 25% each time. For the same compound, the inhibition in data set [12] was less than 25%. In addition, the solubility kinetic at 24 h in data set [3] was 10 µM (≈ 4.74 µg/mL). For the same compound, the figures for the Ki in [5] and in data set [9] were 7.1 nM and 0.99 nM, respectively. Also, the inhibition at 10 µM in data set [7] is less than 25%. Also, in data set [11], the Papp at 5 h came to 0.93 ×10⁻⁶ cm/s. Also, the remaining at 0.5 h, 0.5 µM in data set [13] stood at 97%.
For `CS(=O)(=O)N1CCN(Cc2cn3nc(-c4cnc(N)nc4)nc(N4CCOCC4)c3n2)CC1`, the inhibition in data set [1], in data set [2], in data set [4], in data set [6], in data set [8] and in data set [10] was less than 25% in each case. For the same compound, the inhibition in data set [12] is less than 25%. For the same compound, the solubility kinetic at 24 h in [3] was 10 µM (≈ 4.75 µg/mL). The values for the Ki in [5] and in [9] were 17.9 nM and 1.52 nM, respectively. Moreover, in data set [7], the inhibition at 10 µM is less than 25%. In addition, the Papp at 5 h in data set [11] turned out to be 3.54 ×10⁻⁶ cm/s. The remaining at 0.5 h, 0.5 µM in data set [13] worked out at 95%.
